Screening results from PubChem BioAssay.
PvdQ inh = P. aeruginosa PvdQ acylase inhibition; 340,000 compounds, 0.063% hits; inhibition, % at 10 µM; purified PvdQ acylase, fluorescence plate reader; AID 488965; in the data active means inhibition above about 30%, passing the limit was not always enough
CHOP inhibitor = blocks CHOP induction under ER stress. inhibition, % at 10 µM. 220,000 compounds, 3.8% hits. CHO-K1 CHOP-promoter luciferase, tunicamycin-induced, 15-18 h;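 active means compounds that reduced the stress-induced luciferase reporter signal by more than about 70% of percent inhibition, limit read from the data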
UPR CHOP act = activators of apoptotic arm of unfolded protein response (CHOP) | CHO-CHOP luciferase reporter, UPR activation, luminescence; percent of tunicamycin response over DMSO baseline | activation, % at 10 µM | 330,000 compounds, 0.34% hits | AID 449763;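 active means at 10 µM dose, activation of 40% or more, normalized to positive control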
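System: CHO CHOP reporter cells. Amount: 500 cells per well. Buffer or medium: F12 medium, 10% FBS. Compound dosing: one dose, 10 µM in 0.5% DMSO. Incubation: 6 h compound exposure at 37 °C after overnight seeding. Technique: Steady-Glo luciferase luminescence. Benchmarks: tunicamycin and DMSO controls.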
UPR XBP1 act = activators of adaptive arm of unfolded protein response (XBP1). CHO-XBP1 luciferase reporter, IRE1-XBP1 UPR activation, luminescence; percent of tunicamycin response, DMSO as zero. activation, % at 20 µM. 330,000 compounds, 0.33% hits. AID 463104;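 active means versus positive control, 20 µM dose yields 30% or more activation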
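Material: CHO cell line with stable XBP1 luciferase reporter; buffer or medium: F12 medium containing 10% fetal bovine serum; compound: single point, 20 µM final compound, 1% DMSO; incubation: 6 h treatment, 37 °C; measured by: glow luminescence from Steady-Glo reagent; evaluation: activation, % of tunicamycin; control set: tunicamycin high, DMSO low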
A number is an active result; n = inactive; x = not tested or not shown. Shown is part of a subset that was picked to be rich in hits.

SMILES	PvdQ inh	CHOP inhibitor	UPR CHOP act	UPR XBP1 act
NC(=O)CC(NC(=O)c1ccc(Br)cc1)c1ccc(N2CCN(c3ccc(F)cc3)CC2)c([N+](=O)[O-])c1 (stereo not given)	n	93	n	n
CO[C@H]1O[C@H](C)[C@@H](O)C[C@H]1NC(=O)OCc1ccccc1	n	x	n	n
Clc1ccc(CN2C3=NCCN3c3ccccc32)cc1	n	71.5	n	n
CCN(CC)CCN(C(=O)c1cc2c(ccc3ccccc32)oc1=O)c1nc2cc3c(cc2s1)OCCO3	n	x	n	210
CCOC(=O)Cn1nnnc1CN(Cc1cccs1)Cc1cc2cc(C)ccc2[nH]c1=O	n	n	n	n
COc1ccc(Br)cc1C(=O)Nc1ccc(C(=O)NCC(C)C)cc1	n	n	n	n
O=C(Nc1cccnc1)c1c(O)c2cccc3c2n(c1=O)CC3	n	80	n	n
Cc1cccc(C)c1OCC(=O)OC/C(O)=C(\C#N)c1nc2ccccc2[nH]1	n	n	n	n
Cc1ccc(NC(=O)Cn2c(O)c(N=NC(N)=S)c3ccccc32)cc1	n	x	n	59.8
O=C(NC1CCCCC1)N1CCSC1=Nc1ccccc1	n	89	n	n
Cc1ccc(NC2=C(Cl)C(=O)c3ccccc3C2=O)cc1	n	n	x	x
Cc1cccc(N2CCc3c2nc2ccc(Br)cc2c3N)c1	n	n	n	n
CCOc1c(Br)ccc2c1sc1nc[nH]c(=O)c12	n	93.1	n	n
CCOC(=O)c1c(NC(=S)Nc2ccc(F)cc2)sc2c1CCC2	n	74	n	n
Cc1sc(NC(=O)Cn2[nH]c(=O)c3ccccc3c2=O)nc1-c1ccccc1	n	88	n	n
COc1ccc2[nH]c3c(c2c1)CCn1c-3nc2ccccc2c1=O	n	70.8	n	n
Cc1ccc(O)c(C(=O)/C=C/c2ccc3c(c2)OCCO3)c1	64	n	n	n
Nc1cc(Oc2ccc(F)cc2F)cc([N+](=O)[O-])c1	n	n	n	n
CCCCCn1c2c(c(=N)c3ccccc31)CCC2	n	n	n	n
Cc1cccc(NC(=O)Cc2nnc(NC(=O)Nc3ccccc3F)s2)c1	n	n	n	n
CCC(C)c1ccc(C(CC)NC(=O)C2CCCO2)cc1 (stereo not given)	n	x	n	n
Cn1c(=O)oc2cc(S(=O)(=O)N3CCC(C(=O)NCc4cccs4)CC3)ccc21	n	75	n	n
Cc1nn(-c2ccccc2)nc1C(=O)OCC(=O)N1CCC(C)CC1	n	x	n	n
CSc1ccc(S(=O)(=O)NCCOc2ccccc2C)cc1	n	71.6	n	n
CCCN(CC(=O)Nc1cccc(Br)c1)CC(=O)Nc1ccc(F)c(F)c1F	n	79	n	n
SMILES	PvdQ inh	CHOP inhibitor	UPR CHOP act	UPR XBP1 act
CCCCCCC1CC(CC(=O)Nc2ccc([N+](=O)[O-])cc2)C(=O)O1 (stereo not given)	n	95	n	n
Oc1ccc(C(c2nnnn2C2CCCC2)N2CCc3ccccc3C2)cc1 (stereo not given)	n	88	n	n
COC(=O)c1c(-c2cccc3ccccc23)csc1NC(=O)Cc1ccc(OC)c(OC)c1	n	73.4	n	n
COc1ccc(-c2ccc(-c3noc(-c4ccccc4F)n3)c(OC)n2)cc1	n	74	x	x
CC(=O)Nc1ccc(NC(=O)CSc2nnc(-c3cc(C)[nH]n3)n2N)cc1	n	x	n	n
C/C(=N\NC(=O)CN1CCN(c2ccc(F)cc2)CC1)c1ccco1	n	x	n	n
O=C1C[C@@H]2c3c(cccc3CN1Cc1ccccc1F)C[C@@H](O)[C@H]2O	n	x	x	x
O=C(COC(=O)c1c2c(nc3ccccc13)/C(=C\c1cccs1)CCC2)Nc1ccccc1	n	n	n	n
Nc1ccc(-c2nc3ccc(C(=O)O)cc3s2)cc1	n	92.1	x	x
Cc1cc(C(C)(C)C)oc1C(=O)N(CC(=O)NC1CCCC1)c1cccc(C(F)(F)F)c1	n	83	n	n
Cc1ccc(S(=O)(=O)O/N=C2\CCCc3ccccc32)cc1	n	n	n	n
Cc1ccccc1NC(c1cccc(Cl)c1)c1nnnn1C1CCCCC1 (stereo not given)	n	87	n	n
Cc1ccc2nc(SCc3ccc([N+](=O)[O-])cc3)nc(C)c2c1	n	75.2	n	n
CSc1nc2ccc3nc(NC(=O)c4ccc(C)cc4)sc3c2s1	n	n	n	n
CCCCn1c(NC(=O)c2ccco2)c(S(=O)(=O)c2ccc(C)cc2)c2nc3ccccc3nc21	n	n	x	x
COc1ccc(NC(=O)C(=O)NCc2ccncc2)c(OC)c1	n	n	n	n
CCOC(=O)c1[nH]c2ccccc2c1NC(=O)c1ccc(S(=O)(=O)N2CCCC2)cc1	n	n	n	n
CC1Cc2c([nH]c(=O)n(-c3ccccc3)c2=O)O1 (stereo not given)	n	x	x	x
COc1ccc(CCNC(=O)c2cc(C(=O)c3cc(Cl)ccc3O)cn(CCc3ccc(OC)cc3)c2=O)cc1	n	n	n	n
Cc1nc(SCC(C)C)[nH]c(=O)c1Cc1ccccc1	n	83	n	n
CCCN(CCC)Cc1c(C(=O)N/N=C/c2ccc(C)o2)nnn1-c1nonc1N	n	x	n	n
c1ccc(-c2noc(CN3CCN(C(c4ccccc4)c4ccccc4)CC3)n2)cc1	n	n	n	n
CCc1ccccc1NC1c2ccccc2C(=O)N1Cc1ccco1 (stereo not given)	n	74.7	n	n
CCc1cc(=O)oc2c3c(cc(OCC(=O)NCCCn4ccnc4)c12)OC(C)(C)CC3	n	x	n	n
O=c1cc(N2CCN(c3ccccc3)CC2)[nH]c(=O)n1C1CCCCC1	n	78.1	n	n
SMILES	PvdQ inh	CHOP inhibitor	UPR CHOP act	UPR XBP1 act
CC(NC(=O)C1CCCN1S(=O)(=O)c1cccc2nsnc12)c1ccccc1 (stereo not given)	n	x	n	n
Cc1cc(N/N=C/c2ccc(O)cc2O)c2ccccc2n1	n	x	n	n
O=C(O)c1ccccc1NSc1ccccc1[N+](=O)[O-]	n	n	n	n
c1ccc2sc(-c3ccc4c(c3)OCO4)nc2c1	49.0	n	n	n
COc1ccc(-n2nc3c(c2NC(=O)C(C)Cl)CSC3)cc1 (stereo not given)	n	x	n	n
CCOc1cc(C(=O)O/N=C(\N)c2ccc([N+](=O)[O-])cc2)cc(OCC)c1OCC	n	79	n	n
Cc1cc(C)nc(N2CCC(C(=O)NC3CCCc4ccccc43)CC2)n1 (stereo not given)	n	73.4	n	n
